In ChEMBL document CHEMBL4130443, “Targeting breast cancer stem cells by novel HDAC3-selective inhibitors” (Eur J Med Chem, 2017):
Activity calls are given as the source filed them. No cut-off for these calls is given here.

Tests used:
[1] = molecular target: Histone deacetylase 4 (Homo sapiens) (UniProt P56524); assay: Inhibition of human HDAC4 at 1 uM using Boc-Lys(trifluoroacetyl)-AMC substrate
Summary of the method: (§1)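 Isoform profiling run by a commercial vendor with compounds at 1 µM. Values are percent inhibition, each the average of two determinations.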

[2] = molecular target: T1, Histone deacetylase 8 (Homo sapiens) (UniProt Q9BY41); assay: Inhibition of human HDAC8 at 1 uM using p53 (379 to 382 residues) derived fluorogenic peptide RHKAcKAc; summary of the method: as §1
T1 sequence (whole entry): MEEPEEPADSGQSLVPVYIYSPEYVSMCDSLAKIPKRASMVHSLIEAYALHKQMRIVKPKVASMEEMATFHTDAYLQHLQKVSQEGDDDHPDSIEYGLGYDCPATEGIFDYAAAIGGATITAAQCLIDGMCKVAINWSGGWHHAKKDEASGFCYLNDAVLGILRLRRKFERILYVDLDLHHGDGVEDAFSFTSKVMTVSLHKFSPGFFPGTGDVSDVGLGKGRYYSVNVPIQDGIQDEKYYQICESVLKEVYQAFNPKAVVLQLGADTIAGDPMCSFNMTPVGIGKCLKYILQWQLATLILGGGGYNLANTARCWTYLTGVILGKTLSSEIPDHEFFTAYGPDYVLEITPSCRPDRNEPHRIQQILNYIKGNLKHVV

Histone deacetylase 1 [3] = molecular target: T2, Histone deacetylase 1 (Homo sapiens, UniProt Q13547); assay: Inhibition of human HDAC1 at 1 uM using p53 (379 to 382 residues) derived fluorogenic peptide RHKKAc; summary of the method: as §1
[4] = molecular target: Histone deacetylase 5 (Homo sapiens) (UniProt Q9UQL6); assay: Inhibition of human HDAC5 at 1 uM using Boc-Lys(trifluoroacetyl)-AMC substrate; summary of the method: as §1
[5] = molecular target: T3, Protein deacetylase HDAC6 (Homo sapiens) (UniProt Q9UBN7); assay: Inhibition of human HDAC6 at 1 uM using p53 (379 to 382 residues) derived fluorogenic peptide RHKKAc; summary of the method: as §1
T3 sequence (whole entry): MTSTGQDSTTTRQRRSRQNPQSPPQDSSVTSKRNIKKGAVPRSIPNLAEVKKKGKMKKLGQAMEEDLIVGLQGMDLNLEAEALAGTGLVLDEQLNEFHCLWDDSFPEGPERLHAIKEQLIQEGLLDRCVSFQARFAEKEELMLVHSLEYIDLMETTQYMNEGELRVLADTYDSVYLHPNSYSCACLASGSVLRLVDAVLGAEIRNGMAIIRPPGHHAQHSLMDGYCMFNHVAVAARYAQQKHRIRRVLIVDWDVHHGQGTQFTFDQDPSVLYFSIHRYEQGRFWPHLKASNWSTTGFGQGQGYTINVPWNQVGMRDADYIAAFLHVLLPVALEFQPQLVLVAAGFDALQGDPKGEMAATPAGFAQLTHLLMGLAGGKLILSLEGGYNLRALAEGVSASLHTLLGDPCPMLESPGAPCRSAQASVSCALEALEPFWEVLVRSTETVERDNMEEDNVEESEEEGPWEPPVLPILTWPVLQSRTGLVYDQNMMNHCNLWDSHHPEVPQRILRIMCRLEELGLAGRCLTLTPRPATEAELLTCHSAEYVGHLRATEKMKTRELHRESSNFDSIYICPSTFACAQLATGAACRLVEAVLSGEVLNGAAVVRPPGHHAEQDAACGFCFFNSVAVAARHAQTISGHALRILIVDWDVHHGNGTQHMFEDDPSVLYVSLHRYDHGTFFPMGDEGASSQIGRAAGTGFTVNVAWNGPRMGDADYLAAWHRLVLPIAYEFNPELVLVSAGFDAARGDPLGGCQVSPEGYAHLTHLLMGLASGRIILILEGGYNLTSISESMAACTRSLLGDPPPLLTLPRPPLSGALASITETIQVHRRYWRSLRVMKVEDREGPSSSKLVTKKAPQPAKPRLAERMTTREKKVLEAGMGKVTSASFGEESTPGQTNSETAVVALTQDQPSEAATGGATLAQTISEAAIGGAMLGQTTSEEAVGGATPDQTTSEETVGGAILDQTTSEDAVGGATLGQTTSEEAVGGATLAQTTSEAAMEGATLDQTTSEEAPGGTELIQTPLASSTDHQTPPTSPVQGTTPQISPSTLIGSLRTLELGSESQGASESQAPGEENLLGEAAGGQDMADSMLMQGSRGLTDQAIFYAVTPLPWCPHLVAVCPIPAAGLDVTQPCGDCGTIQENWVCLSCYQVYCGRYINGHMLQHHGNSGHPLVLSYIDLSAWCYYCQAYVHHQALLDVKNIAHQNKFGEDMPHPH

[6] = molecular target: T1, Histone deacetylase 8 (Homo sapiens); assay: Inhibition of HDAC8 in human MDA-MB-231 cells assessed as reduction in Notch1 expression at 0.25 uM incubated for 48 hrs by Western blot method; format: cell-based
Summary of the method: (§2)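 Cells treated 48 h at the indicated concentrations, with a reference HDAC inhibitor at 0.25 µM as positive control on each blot. Lysed in 1% SDS, 10 mM EDTA, 50 mM Tris-HCl pH 8.1 with protease/phosphatase inhibitors, then sonicated. Equal protein by SDS-PAGE on nitrocellulose. Primary antibodies 1:1000 overnight at 4°C, HRP secondary, ECL. Blots for pan-H3 and H3K9 acetylation, tubulin acetylation and Notch1.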

[7] = molecular target: Histone deacetylase 3/Nuclear receptor corepressor 2 (HDAC3/NCoR2) (Homo sapiens) (UniProt O15379+Q9Y618); assay: Inhibition of human HDAC3/NCOR2 at 1 uM using p53 (379 to 382 residues) derived fluorogenic peptide RHKKAc; format: protein-complex assay; summary of the method: as §1
Histone deacetylase 2 [8] = molecular target: T4, Histone deacetylase 2 (Homo sapiens, UniProt Q92769); assay: Inhibition of human HDAC2 at 1 uM using p53 (379 to 382 residues) derived fluorogenic peptide RHKKAc; summary of the method: as §1
[9] = molecular target: T3, Protein deacetylase HDAC6 (Homo sapiens); assay: Inhibition of HDAC6 in human MDA-MB-231 cells assessed as increase in histone H3K9 acetylation at 0.25 uM incubated for 48 hrs by Western blot method; format: cell-based; conditions: in the assay text read “tubulin acetylation” for “histone H3K9 acetylation”; summary of the method: as §2
[10] = molecular target: T5, Histone deacetylase (Homo sapiens) (UniProt Q13547+O15379+Q9UBN7+Q92769+Q9UQL6+Q8WUI4+Q9BY41+Q96DB2+P56524+Q9UKV0+Q969S8); assay: Inhibition of HDAC in human MDA-MB-231 cells assessed as increase in histone H3 acetylation at 0.1 to 2.5uM incubated for 48 hrs by Western blot method; format: cell-based; summary of the method: as §2
[11] = molecular target: T1, Histone deacetylase 8 (Homo sapiens); assay: Inhibition of HDAC8 in human MDA-MB-231 cells assessed as reduction in Notch1 expression at 2.5uM incubated for 48 hrs by Western blot method; format: cell-based; summary of the method: as §2
[12] = molecular target: T3, Protein deacetylase HDAC6 (Homo sapiens); assay: Inhibition of HDAC6 in human MDA-MB-231 cells assessed as increase in histone H3K9 acetylation at 0.1 to 2.5uM incubated for 48 hrs by Western blot method; format: cell-based; conditions: in the assay text read “tubulin acetylation” for “histone H3K9 acetylation”; summary of the method: as §2
[13] = molecular target: T5, Histone deacetylase (Homo sapiens); assay: Inhibition of HDAC in human MDA-MB-231 cells assessed as increase in histone H3K9 acetylation at 0.1 to 2.5uM incubated for 48 hrs by Western blot method; format: cell-based; summary of the method: as §2
[14] = molecular target: T1, Histone deacetylase 8 (Homo sapiens); assay: Inhibition of HDAC8 in human MDA-MB-231 cells assessed as reduction in Notch1 expression at 0.1 to 2.5uM incubated for 48 hrs by Western blot method; format: cell-based; summary of the method: as §2
[15] = molecular target: Histone deacetylase 3 (Homo sapiens) (UniProt O15379); assay: Inhibition of HDAC3 in human MDA-MB-231 cells assessed as reduction in beta-catenin expression at 0.5 to 5 uM by immunoblotting; format: cell-based
Summary of the method: (§3)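 Monolayer cells treated in 5% FBS at graded concentrations. Lysed in SDS/EDTA/Tris pH 8.1 buffer, equal protein immunoblotted with primary antibodies 1:1000 overnight at 4°C. Detected by ECL for phospho-Akt, β-catenin and histone H3 pan/H3K9 acetylation.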

Histone deacetylase 2 [16] = molecular target: T4, Histone deacetylase 2; assay: Inhibition of human HDAC2 using p53 (379 to 382 residues) derived fluorogenic peptide RHKKAc
[17] = molecular target: Histone deacetylase 3 (Homo sapiens) (UniProt O15379); assay: Inhibition of HDAC3 in human MDA-MB-231 cells assessed as reduction in Akt phosphorylation at 0.5 to 5 uM by immunoblotting; format: cell-based; summary of the method: as §3
[18] = molecular target: Histone deacetylase 3 (Homo sapiens) (UniProt O15379); assay: Inhibition of HDAC3 in human MDA-MB-231 cells assessed as increase in histone H3 acetylation at 0.5 to 5 uM by immunoblotting; format: cell-based; summary of the method: as §3
MDA-MB-231 [19] = assay: Cytotoxicity in human MDA-MB-231 cells assessed as reduction in cell viability incubated for 24 to 72 hrs by MTT assay; format: functional, cell-based
Summary of the method: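 MDA-MB-231 seeded 5,000 cells/well with 10% FBS, left overnight, then exposed to agents in 5% FBS for 24, 48 and 72 h. MTT added for 1 h, dye dissolved in DMSO, absorbance at 560 nm. Viability given as percent of the matching vehicle-treated control. N = 6.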

[20] = molecular target: Histone deacetylase 3/Nuclear receptor corepressor 2 (HDAC3/NCoR2) (Homo sapiens, UniProt O15379); assay: Inhibition of human HDAC3/NCOR2 using p53 (379 to 382 residues) derived fluorogenic peptide RHKKAc; format: protein-complex assay
MDA-MB-231 [21] = assay: Growth inhibition of human MDA-MB-231 cells incubated for 48 to 72 hrs by crystal violet staining based assay; format: functional, cell-based
Summary of the method: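 Cells plated at 5000/well and left overnight, then treated in 5% FBS for 24, 48 and 72 h. Washed with PBS, stained 20 min with 0.5% crystal violet in 20% methanol, stain solubilized in 2% SDS, absorbance read at 550. Growth inhibition calculated as (1-Nt/Nc) x 100 against vehicle wells. N = 6.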

MDA-MB-231 [22] = assay: Effect on beta-catenin mRNA expression in human MDA-MB-231 cells at 0.5 to 5 uM by RT-PCR method; format: cell-based; conditions: mda-mb-231, 5 µM
Summary of the method: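 Monolayer cells treated at graded concentrations. Total RNA isolated with TRIzol. β-catenin mRNA assessed by RT-PCR with β-actin as reference.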

Histone deacetylase 1 [23] = molecular target: T2, Histone deacetylase 1; assay: Inhibition of human HDAC1 using p53 (379 to 382 residues) derived fluorogenic peptide RHKKAc
MDA-MB-231 [24] = assay: Inhibition of colony formation of human MDA-MB-231 cells incubated for 48 hrs by crystal violet staining based assay; conditions: MDA-MB-231, 48 h
MDA-MB-231 [25] = assay: Inhibition of mammosphere formation of human MDA-MB-231 cells incubated for 7 days; conditions: MDA-MB-231, 168 h

T4 sequence (Q92769 whole entry, the tested form may be a part): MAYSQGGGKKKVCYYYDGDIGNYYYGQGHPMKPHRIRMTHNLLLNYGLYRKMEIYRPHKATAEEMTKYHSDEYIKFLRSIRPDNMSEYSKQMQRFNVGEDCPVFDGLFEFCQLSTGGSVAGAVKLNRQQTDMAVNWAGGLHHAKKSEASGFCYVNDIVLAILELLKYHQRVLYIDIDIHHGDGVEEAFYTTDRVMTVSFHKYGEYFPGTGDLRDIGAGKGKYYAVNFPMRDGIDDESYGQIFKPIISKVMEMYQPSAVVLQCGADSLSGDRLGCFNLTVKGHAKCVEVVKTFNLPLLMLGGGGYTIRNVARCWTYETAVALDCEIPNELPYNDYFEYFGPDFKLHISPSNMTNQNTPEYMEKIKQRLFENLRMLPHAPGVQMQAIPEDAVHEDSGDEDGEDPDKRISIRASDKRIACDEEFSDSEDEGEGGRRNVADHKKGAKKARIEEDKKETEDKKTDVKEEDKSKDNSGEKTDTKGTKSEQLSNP
T2 sequence (Q13547 whole entry, the tested form may be a part): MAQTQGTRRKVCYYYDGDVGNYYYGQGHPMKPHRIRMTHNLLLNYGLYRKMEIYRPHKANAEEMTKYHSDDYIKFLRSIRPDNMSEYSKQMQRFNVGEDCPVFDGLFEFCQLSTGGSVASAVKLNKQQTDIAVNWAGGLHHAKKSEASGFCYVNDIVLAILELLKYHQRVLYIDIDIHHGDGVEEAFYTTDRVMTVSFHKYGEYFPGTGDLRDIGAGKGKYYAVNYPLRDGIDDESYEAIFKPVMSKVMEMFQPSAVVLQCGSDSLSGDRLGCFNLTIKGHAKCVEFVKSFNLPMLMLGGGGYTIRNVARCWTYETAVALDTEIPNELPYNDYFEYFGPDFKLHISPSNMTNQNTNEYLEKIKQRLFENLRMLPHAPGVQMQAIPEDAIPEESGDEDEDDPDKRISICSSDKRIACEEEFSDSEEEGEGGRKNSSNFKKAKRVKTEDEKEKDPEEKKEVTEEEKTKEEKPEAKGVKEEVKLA
Sequence of Histone deacetylase 5 (Homo sapiens) (Q9UQL6 whole entry, the tested form may be a part): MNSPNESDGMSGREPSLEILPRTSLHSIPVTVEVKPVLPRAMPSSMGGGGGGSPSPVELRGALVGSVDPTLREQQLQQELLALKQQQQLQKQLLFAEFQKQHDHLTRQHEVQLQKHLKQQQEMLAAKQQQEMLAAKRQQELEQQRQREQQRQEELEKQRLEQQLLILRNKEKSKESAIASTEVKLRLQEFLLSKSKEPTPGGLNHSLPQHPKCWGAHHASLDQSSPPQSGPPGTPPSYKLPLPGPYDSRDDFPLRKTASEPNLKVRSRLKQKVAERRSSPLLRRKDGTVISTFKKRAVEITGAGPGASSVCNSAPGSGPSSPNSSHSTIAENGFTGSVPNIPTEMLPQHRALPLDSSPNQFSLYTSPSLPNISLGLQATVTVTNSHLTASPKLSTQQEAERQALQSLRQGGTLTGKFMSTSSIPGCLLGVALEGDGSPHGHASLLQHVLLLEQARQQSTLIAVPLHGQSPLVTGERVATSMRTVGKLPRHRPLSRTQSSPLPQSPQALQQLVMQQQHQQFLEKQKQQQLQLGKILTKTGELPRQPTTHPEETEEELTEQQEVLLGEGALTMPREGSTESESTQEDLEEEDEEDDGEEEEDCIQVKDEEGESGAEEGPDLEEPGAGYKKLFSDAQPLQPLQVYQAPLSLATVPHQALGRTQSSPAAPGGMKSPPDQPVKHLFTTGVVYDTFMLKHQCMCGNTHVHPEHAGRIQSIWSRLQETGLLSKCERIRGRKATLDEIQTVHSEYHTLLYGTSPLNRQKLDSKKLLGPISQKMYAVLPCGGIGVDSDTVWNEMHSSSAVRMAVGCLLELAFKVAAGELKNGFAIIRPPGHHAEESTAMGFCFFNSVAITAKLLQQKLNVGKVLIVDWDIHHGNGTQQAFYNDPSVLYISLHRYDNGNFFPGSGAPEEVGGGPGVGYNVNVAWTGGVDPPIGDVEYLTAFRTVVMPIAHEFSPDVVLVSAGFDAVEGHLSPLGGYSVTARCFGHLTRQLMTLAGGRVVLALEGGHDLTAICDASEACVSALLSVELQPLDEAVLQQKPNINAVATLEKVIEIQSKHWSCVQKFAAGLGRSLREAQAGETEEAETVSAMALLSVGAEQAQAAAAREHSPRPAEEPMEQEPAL
Sequence of Histone deacetylase 3 (Homo sapiens) (O15379 whole entry): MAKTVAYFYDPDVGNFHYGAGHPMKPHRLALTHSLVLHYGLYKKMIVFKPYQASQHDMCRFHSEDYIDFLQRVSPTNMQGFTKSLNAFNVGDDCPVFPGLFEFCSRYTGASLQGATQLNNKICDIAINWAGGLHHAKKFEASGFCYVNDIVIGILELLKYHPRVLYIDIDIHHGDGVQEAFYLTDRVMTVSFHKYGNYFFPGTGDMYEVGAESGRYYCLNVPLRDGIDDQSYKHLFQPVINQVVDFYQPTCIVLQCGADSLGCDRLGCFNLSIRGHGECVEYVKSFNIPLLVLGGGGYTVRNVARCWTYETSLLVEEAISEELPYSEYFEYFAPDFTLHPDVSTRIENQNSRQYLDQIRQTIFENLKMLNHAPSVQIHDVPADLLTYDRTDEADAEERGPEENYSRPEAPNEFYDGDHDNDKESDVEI
Sequence of Histone deacetylase 4 (Homo sapiens) (P56524 whole entry, canonical isoform): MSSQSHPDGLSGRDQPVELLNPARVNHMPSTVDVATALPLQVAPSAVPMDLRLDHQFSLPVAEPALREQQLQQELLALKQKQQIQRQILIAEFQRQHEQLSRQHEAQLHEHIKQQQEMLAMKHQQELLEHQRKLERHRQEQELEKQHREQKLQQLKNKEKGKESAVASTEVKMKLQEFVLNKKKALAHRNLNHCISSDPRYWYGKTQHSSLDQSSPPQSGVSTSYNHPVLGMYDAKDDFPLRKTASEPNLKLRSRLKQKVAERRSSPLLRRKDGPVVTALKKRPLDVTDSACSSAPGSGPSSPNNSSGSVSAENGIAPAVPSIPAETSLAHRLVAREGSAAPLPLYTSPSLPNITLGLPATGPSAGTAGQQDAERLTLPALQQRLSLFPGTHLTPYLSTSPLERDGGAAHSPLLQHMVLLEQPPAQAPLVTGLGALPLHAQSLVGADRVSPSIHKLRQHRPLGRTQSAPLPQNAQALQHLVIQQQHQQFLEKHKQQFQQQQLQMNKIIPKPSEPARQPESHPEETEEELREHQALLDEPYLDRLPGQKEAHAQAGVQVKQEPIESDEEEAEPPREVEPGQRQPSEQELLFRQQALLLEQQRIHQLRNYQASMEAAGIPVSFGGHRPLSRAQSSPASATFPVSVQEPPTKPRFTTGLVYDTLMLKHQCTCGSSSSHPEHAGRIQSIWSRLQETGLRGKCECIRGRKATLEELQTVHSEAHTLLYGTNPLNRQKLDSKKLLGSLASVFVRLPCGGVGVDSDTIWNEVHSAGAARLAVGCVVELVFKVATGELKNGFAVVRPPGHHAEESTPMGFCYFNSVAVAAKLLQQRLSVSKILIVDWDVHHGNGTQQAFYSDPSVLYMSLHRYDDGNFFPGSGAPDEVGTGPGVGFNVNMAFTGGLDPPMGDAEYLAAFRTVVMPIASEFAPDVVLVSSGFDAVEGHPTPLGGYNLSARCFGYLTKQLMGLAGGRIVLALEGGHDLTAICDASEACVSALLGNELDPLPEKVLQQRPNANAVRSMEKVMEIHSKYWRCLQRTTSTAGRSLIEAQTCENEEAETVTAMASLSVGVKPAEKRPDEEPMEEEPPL

## CC(C)[C@H](C(=O)Nc1ccc(C(=O)NO)cc1)c1ccccc1
[1]
  inhibition: 21%
[2]
  inhibition: 87%
Histone deacetylase 1 [3]
  inhibition: 95%
[4]
  inhibition: 0%
[5]
  inhibition: 100%
[6]
  inhibition: Active
[7]
  inhibition: 93%
Histone deacetylase 2 [8]
  inhibition: 72%
[9]
  inhibition: Active

## CC(C)[C@@H](C(=O)Nc1ccc(C(=O)Nc2ccccc2N)cc1)c1ccccc1
[1]
  inhibition: 9%
[2]
  inhibition: 38%
Histone deacetylase 1 [3]
  inhibition: 80%
[4]
  inhibition: 9%
[5]
  inhibition: 16%
[7]
  inhibition: 76%
[10]
  inhibition: Active
[11]
  inhibition: Active
[12]
  inhibition: inactive
Histone deacetylase 2 [8]
  inhibition: 57%
[13]
  inhibition: Active

## CC(C)[C@H](C(=O)Nc1ccc(C(=O)Nc2ccccc2N)cc1)c1ccccc1
[1]
  inhibition: 0%
[2]
  inhibition: 7%
Histone deacetylase 1 [3]
  inhibition: 55%
[4]
  inhibition: 0%
[14]
  inhibition: inactive
[5]
  inhibition: 20%
[7]
  inhibition: 30%
[10]
  inhibition: Active
[12]
  inhibition: inactive
Histone deacetylase 2 [8]
  inhibition: 31%
[13]
  inhibition: Active

## Nc1cc(F)ccc1NC(=O)c1ccc(NC(=O)Cc2ccccc2)cc1
[15]
  inhibition: Dose-dependent effect
Histone deacetylase 2 [16]
  IC50: 3.2 µM
[17]
  inhibition: Dose-dependent effect
[18]
  inhibition: Dose-dependent effect
MDA-MB-231 [19]
  IC50: ≥ 10 µM
[20]
  IC50: 180 nM
MDA-MB-231 [21]
  IC50: ≥ 10 µM
MDA-MB-231 [22]
  Activity: Non-Toxic
Histone deacetylase 1 [23]
  IC50: 2300 nM
MDA-MB-231 [24]
  IC50: 500 to 1000 nM
MDA-MB-231 [25]
  IC50: 500 to 1000 nM
